Laboratory results taken from ChEMBL document CHEMBL4002591 (J Med Chem, 2017).
Activity calls are given as the source filed them. The rule behind the calls is not given here.

Experiments:
[1] = target: Protein mono-ADP-ribosyltransferase PARP4 (Homo sapiens, UniProt Q9UKK3); test: Inhibition of PARP4 (unknown origin)
[2] = test system: HEK293; test: Cytotoxicity against HEK293 cells by light microscopic analysis; assay type: cell-based; conditions: human
Summary of the method: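 Viability of TCF/LEF reporter HEK293 cells was checked by light microscopy during the Wnt-signaling reporter assay.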

[3] = target: T1, Protein mono-ADP-ribosyltransferase PARP12 (Homo sapiens, UniProt Q9H0J9); test: Inhibition of PARP12 (unknown origin)
T1 sequence (Q9H0J9 whole entry): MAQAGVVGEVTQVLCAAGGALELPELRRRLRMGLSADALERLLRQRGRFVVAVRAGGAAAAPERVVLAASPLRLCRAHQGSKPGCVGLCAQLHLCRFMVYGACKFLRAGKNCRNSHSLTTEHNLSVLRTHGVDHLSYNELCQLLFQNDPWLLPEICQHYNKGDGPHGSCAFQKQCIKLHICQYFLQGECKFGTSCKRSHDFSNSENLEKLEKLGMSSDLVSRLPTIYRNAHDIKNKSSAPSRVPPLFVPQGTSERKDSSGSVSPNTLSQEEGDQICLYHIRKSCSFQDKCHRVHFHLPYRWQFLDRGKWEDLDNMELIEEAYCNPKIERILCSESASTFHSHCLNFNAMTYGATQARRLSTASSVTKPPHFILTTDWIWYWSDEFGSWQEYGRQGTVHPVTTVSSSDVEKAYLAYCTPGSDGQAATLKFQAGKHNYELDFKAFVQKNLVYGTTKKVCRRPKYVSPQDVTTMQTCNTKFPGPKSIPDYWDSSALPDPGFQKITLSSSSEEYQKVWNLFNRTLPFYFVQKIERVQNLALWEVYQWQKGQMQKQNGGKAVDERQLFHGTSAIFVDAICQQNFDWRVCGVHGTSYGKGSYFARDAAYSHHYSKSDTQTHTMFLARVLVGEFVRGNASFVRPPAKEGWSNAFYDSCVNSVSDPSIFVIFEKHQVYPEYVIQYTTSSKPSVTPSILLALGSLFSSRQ

[4] = organism: Mus musculus; test: (§1) Inhibition of TNKS in mouse 3T3L1 cells assessed as upregulation of GLUT4 by measuring increase in insulin-stimulated glucose uptake at 1 uM using 2-deoxy-D-[2,6-3H]glucose as substrate pretreated for 1 hr followed by insulin stimulation for 30 mins and subsequent addition of substrate measured after 5 mins by scintillation counter; assay type: cell-based; design: scale not given: the % may be the effect or the level left
Summary of the method: (§2)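 3T3-L1 fibroblasts were grown in DMEM and differentiated to adipocytes with insulin, dexamethasone and isobutylmethylxanthine, then used 10-12 d later. Cells were serum-starved 2 h at 37°C and given compound for 1 h. After KRH washes (pH 7.4), cells were held 30 min with compound, with or without 100 nM insulin. 2-Deoxy-D-[2,6-³H]glucose was added for 5 min.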

[5] = target: Protein mono-ADP-ribosyltransferase PARP14 (Homo sapiens, UniProt Q460N5); test: Inhibition of PARP14 (unknown origin)
Protein mono-ADP-ribosyltransferase PARP14, sequence (Q460N5 whole entry): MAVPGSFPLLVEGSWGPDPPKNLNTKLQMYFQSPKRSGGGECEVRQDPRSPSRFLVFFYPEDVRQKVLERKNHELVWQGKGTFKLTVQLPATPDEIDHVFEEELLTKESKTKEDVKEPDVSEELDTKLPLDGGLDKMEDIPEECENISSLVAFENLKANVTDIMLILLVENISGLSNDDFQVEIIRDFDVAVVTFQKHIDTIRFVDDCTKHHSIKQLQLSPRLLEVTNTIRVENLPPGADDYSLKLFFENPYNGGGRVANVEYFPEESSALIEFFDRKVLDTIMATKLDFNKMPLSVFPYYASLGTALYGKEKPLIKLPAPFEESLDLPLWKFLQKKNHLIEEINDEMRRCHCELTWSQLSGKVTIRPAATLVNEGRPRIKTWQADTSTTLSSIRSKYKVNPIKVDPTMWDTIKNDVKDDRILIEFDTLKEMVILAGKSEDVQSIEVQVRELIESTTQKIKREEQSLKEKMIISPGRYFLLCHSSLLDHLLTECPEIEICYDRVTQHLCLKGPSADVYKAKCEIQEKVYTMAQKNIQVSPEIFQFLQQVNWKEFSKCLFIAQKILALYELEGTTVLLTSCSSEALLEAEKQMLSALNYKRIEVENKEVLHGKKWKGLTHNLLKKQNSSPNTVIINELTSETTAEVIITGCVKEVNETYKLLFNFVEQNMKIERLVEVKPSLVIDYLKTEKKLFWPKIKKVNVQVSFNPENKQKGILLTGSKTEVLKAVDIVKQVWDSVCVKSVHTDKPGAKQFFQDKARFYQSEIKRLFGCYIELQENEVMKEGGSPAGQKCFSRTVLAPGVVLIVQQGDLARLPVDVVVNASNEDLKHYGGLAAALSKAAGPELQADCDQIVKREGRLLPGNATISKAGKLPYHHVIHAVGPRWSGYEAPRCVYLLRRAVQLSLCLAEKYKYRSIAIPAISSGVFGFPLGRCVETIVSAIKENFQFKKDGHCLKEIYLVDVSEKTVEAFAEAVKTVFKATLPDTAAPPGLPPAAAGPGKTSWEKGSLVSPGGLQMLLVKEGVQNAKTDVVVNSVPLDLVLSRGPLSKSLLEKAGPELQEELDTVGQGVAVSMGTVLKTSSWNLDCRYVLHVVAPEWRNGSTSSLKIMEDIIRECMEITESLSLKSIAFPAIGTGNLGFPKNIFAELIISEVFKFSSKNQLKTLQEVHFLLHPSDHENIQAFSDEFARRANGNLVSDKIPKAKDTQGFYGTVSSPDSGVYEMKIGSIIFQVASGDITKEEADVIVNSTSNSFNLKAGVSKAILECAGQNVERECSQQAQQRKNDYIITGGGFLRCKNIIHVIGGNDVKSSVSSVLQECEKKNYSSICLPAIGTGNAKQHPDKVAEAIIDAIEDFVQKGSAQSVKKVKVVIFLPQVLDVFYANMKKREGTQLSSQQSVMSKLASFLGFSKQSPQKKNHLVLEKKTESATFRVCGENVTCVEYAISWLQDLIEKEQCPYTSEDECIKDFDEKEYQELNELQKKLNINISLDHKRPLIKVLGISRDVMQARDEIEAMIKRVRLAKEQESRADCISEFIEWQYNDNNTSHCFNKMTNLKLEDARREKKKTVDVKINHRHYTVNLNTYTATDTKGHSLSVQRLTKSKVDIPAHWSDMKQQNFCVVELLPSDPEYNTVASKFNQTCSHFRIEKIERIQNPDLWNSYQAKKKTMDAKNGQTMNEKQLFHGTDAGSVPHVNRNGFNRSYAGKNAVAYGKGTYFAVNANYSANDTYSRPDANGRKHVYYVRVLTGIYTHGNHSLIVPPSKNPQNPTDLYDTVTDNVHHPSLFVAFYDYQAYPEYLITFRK

[6] = target: Poly [ADP-ribose] polymerase 1 (Homo sapiens, UniProt P09874); test: Inhibition of full length recombinant human N-terminal GST-tagged PARP1 expressed in Baculovirus infected Sf9 cells using TACS-Sapphire as substrate measured after 1 hr by colorimetric assay; conditions: read-out: IC50
Poly [ADP-ribose] polymerase 1, sequence (P09874 whole entry): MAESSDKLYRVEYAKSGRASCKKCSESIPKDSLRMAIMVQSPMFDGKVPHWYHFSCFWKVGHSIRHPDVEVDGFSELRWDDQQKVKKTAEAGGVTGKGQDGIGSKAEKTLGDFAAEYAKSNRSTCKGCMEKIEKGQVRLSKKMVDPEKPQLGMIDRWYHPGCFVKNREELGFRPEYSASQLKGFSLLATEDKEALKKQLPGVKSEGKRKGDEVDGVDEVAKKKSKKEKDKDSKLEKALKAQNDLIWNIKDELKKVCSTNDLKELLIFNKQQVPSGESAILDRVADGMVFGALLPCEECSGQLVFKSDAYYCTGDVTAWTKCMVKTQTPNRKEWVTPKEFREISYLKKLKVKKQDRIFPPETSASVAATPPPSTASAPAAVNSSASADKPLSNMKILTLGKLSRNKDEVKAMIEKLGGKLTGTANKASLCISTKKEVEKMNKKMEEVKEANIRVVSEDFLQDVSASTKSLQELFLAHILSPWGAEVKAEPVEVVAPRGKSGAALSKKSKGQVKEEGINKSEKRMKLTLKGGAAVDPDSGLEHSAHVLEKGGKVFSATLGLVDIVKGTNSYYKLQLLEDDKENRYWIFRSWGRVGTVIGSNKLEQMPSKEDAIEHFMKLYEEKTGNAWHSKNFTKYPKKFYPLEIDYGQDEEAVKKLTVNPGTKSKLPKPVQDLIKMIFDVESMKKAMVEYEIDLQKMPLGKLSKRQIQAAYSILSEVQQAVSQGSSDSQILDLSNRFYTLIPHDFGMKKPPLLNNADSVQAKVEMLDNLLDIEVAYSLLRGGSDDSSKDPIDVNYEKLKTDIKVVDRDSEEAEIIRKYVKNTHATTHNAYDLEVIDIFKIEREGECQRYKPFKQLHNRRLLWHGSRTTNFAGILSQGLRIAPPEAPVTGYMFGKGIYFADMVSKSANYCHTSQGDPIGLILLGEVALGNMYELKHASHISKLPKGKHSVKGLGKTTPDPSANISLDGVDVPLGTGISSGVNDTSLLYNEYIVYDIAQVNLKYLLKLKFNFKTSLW

[7] = test system: DLD-1; test: Anti-proliferative activity against human DLD1 cells assessed as inhibition of colony formation at 100 nM measured after 18 days under normal serum condition by trypan blue staining based light microscopic analysis; assay type: functional, cell-based
Summary of the method: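 DLD-1 colony-forming assay under normal serum: 1000 cells/well, with 1.0 µM or 100 nM compound, or a 1% DMSO (v/v) vehicle control. Colonies were counted, n = 3.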

[8] = target: T2, Poly [ADP-ribose] polymerase tankyrase-1 (Homo sapiens, UniProt O95271); test: Inhibition of recombinant human N-terminal GST-tagged TNKS1 (1001 to 1327 residues) expressed in baculovirus infected sf9 cells using TACS-Sapphire as substrate measured after 30 mins by colorimetric assay
T2 sequence (O95271 whole entry): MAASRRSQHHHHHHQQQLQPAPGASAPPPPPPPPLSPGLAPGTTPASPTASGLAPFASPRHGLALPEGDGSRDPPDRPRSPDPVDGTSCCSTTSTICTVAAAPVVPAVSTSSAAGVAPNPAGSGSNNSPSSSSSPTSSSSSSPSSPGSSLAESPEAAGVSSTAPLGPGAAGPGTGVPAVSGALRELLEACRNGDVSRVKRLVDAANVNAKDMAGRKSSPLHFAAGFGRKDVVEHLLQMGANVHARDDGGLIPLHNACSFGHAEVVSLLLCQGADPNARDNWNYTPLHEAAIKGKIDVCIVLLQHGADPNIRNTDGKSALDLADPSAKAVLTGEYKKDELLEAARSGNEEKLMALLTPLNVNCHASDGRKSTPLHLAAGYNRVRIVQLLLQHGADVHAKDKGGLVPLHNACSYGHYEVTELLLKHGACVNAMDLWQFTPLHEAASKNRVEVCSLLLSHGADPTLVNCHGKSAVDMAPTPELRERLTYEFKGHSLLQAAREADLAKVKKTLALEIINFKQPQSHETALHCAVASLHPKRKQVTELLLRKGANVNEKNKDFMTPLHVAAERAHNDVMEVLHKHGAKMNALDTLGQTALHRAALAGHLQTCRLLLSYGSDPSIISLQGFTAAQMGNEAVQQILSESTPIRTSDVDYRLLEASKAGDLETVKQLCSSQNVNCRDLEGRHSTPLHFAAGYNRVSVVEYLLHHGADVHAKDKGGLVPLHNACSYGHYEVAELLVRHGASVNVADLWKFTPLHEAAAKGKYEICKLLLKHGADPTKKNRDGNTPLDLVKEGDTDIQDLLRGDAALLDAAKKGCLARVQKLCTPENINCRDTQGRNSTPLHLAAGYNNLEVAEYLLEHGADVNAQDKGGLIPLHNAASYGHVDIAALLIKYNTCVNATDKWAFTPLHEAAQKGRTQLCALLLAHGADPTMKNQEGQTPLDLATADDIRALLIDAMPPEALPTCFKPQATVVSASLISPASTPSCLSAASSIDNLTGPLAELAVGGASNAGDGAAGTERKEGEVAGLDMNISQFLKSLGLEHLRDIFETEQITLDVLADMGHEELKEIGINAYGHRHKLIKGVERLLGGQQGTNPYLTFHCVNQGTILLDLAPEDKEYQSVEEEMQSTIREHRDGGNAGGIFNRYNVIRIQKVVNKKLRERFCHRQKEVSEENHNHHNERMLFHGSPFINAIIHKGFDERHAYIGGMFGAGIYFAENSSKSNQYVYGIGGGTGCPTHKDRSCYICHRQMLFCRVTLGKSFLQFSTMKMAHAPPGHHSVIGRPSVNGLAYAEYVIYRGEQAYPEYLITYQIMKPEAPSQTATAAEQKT

[9] = organism: Mus musculus; test: as §1, with “100 nM” for “1 uM”; assay type: cell-based; design: scale not given: the % may be the effect or the level left; summary of the method: as §2

Protein mono-ADP-ribosyltransferase PARP4, sequence (Q9UKK3 whole entry): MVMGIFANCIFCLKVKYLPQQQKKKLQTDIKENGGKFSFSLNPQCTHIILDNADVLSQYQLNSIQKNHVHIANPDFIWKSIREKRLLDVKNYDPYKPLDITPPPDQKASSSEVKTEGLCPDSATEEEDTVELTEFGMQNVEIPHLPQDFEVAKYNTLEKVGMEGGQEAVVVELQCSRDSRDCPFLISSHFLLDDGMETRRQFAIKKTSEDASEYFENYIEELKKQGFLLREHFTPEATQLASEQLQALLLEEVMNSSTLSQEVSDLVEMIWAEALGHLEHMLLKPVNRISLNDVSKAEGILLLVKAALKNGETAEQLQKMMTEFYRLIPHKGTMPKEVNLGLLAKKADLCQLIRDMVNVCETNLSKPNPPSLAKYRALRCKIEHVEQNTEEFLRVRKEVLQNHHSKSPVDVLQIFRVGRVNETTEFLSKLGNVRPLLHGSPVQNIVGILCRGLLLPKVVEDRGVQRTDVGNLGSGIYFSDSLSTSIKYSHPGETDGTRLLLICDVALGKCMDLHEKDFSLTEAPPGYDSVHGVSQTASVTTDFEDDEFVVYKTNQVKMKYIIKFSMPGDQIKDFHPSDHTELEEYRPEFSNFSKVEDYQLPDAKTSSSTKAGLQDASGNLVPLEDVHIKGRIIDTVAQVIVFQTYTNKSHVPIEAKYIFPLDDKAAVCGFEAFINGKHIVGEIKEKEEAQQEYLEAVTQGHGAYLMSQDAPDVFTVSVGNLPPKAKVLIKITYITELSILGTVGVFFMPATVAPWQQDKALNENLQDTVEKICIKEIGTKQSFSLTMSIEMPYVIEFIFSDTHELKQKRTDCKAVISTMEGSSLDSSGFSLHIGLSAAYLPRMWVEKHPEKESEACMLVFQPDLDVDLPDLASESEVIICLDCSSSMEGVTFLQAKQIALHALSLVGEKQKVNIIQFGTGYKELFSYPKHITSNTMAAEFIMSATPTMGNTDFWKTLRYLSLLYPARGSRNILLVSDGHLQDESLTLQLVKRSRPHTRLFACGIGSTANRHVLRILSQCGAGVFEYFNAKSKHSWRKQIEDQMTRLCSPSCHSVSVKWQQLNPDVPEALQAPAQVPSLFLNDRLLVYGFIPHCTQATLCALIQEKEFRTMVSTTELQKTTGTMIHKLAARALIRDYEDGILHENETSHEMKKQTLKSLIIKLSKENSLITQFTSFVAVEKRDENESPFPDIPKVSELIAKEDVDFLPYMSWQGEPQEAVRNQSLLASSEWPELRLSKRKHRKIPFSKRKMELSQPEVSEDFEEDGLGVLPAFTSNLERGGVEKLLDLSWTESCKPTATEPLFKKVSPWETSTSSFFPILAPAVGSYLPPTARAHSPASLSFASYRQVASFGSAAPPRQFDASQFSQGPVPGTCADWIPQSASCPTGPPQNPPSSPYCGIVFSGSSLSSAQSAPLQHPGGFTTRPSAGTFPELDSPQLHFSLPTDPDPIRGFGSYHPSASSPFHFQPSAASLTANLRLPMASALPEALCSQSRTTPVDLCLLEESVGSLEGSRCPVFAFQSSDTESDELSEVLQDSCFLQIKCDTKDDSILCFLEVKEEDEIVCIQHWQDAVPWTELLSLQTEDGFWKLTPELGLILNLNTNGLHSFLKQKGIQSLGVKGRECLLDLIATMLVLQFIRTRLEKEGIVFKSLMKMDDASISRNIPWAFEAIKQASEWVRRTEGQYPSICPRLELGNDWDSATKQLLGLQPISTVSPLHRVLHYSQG

Row | SMILES | IC50 [1] [µM] | Activity [2] | IC50 [3] [µM] | Activity [4] [%] | IC50 [5] [µM] | IC50 [6] [µM] | inhibition [7] | IC50 [8] [µM] | Activity [9] [%]
1 | Cc1cccc2c(=O)[nH]c(CCC(=O)Nc3ccc(C(=O)Nc4cccc5cccnc45)cc3)nc12 | 65 | Non-Toxic | > 100 | 20 | > 100 | 6.5 | Active | 0.0051 | 20
2 | O=C(CCc1nc2ccccc2c(=O)[nH]1)Nc1ccc(C(=O)Nc2cccc3cccnc23)cc1 | 69 | Non-Toxic | > 100 | 20 | > 100 | 8.2 | Active | 0.0091 | 40
